Assay results from ChEMBL document CHEMBL1124904, “7-Oxabicyclo[2.2.1]heptyl carboxylic acids as thromboxane A2 antagonists: aza omega-chain analogues” (J Med Chem, 1990).

What was measured:
[1] = organism: Homo sapiens; test: Ability to inhibit platelet aggregation of human platelet-rich plasma (PRP) induced by 800 uM of AA-IPA (arachidonic acid); assay type: functional; details: read-out: I50
Outline: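 Human platelet-rich plasma; aggregation triggered by arachidonic acid at 800 μM. Test acids were also checked against ADP (20 μM)-induced aggregation. I50 taken as the concentration inhibiting aggregation.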

[2] = organism: Cavia porcellus; test: Evaluated for its potency in guinea pig trachea (GPT) spirals in the presence of increasing concentrations; assay type: functional
Outline: (§1)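 Guinea pig tracheal spirals contracted by U-46,619 in cumulative dose-response curves, repeated with increasing antagonist concentrations; Kb from analysis of the rightward shift.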

[3] = organism: Rattus norvegicus; test: Evaluated for its potency in rat aorta (RA) strips in the presence of increasing concentrations; assay type: functional
Outline: (§2)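 Rat aortic strips contracted by U-46,619 in cumulative dose-response curves, repeated with increasing antagonist concentrations; Kb from analysis of the rightward shift.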

[4] = tested on: Cavia porcellus; test: Evaluated for the percent inhibition of arachidonate-induced dynamic compliance at 3 min after dosing (0.1 mg/kg iv) in anesthetized guinea pig.; assay type: functional
Outline: (§3)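 Anesthetized guinea pig dosed iv with antagonist at 0.1 mg/kg (some at 1.0 mg/kg). Arachidonic acid 0.5 mg/kg iv given as challenge 3 or 60 min later. Airway resistance, dynamic compliance and blood pressure recorded; percent inhibition of each response.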

[5] = biological target: T1, Thromboxane A2 receptor (Homo sapiens, UniProt P21731); test: Binding affinity was determined from the inhibition of [3H]-SQ 29,548 binding to Thromboxane A2 receptor in human platelet membranes.; assay type: cell membranes
T1 sequence (P21731 whole entry): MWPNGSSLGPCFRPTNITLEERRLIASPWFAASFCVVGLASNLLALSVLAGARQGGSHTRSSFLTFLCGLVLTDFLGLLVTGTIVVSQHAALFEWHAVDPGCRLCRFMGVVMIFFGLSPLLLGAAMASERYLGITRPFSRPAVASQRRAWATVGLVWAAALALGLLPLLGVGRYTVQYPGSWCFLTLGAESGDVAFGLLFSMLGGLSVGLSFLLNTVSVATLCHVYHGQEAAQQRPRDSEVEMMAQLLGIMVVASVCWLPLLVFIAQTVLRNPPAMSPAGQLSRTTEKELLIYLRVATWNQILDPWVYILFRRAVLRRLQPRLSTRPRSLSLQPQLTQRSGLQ
Outline: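 Radioligand binding to human platelet membranes with [5,6-3H2]-SQ 29,548 as tracer; Kd derived from inhibition of specific binding.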

[6] = tested on: Cavia porcellus; test: Evaluated for the percent inhibition of arachidonate-induced dynamic compliance at 60 min after dosing (0.1 mg/kg iv) in anesthetized guinea pig.; assay type: functional; outline: as §3
[7] = organism: Homo sapiens; test: Evaluated for ability to inhibit platelet aggregation of human platelet-rich plasma (PRP) induced by 11.9-epoxymethano-PGH2; assay type: functional; details: read-out: I50
Outline: (§4)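 Human PRP aggregation induced by U-46,619 (11,9-epoxymethano-PGH2, stable PGH2/TxA2 mimic) at 5 or 10 μM; I50 reported. Values are single determinations unless otherwise noted.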

[8] = tested on: Cavia porcellus; test: Evaluated for the percent inhibition of arachidonate-induced air-way resistance at 3 min after dosing (0.1 mg/kg iv) in anesthetized guinea pig.; assay type: functional; outline: as §3
[9] = tested on: Cavia porcellus; test: Evaluated for the percent inhibition of arachidonate-induced hypertension resulting in decreases in blood pressure at 3 min after dosing (0.1 mg/kg iv) in anesthetized guinea pig.; assay type: functional; outline: as §3
[10] = tested on: Cavia porcellus; test: Evaluated for the percent inhibition of arachidonate-induced air-way resistance at 60 min after dosing (0.1 mg/kg iv) in anesthetized guinea pig.; assay type: functional; outline: as §3
[11] = tested on: Cavia porcellus; test: Evaluated for the percent inhibition of arachidonate-induced hypertension resulting in decreases in blood pressure at 60 min after dosing (0.1 mg/kg iv) in anesthetized guinea pig.; assay type: functional; outline: as §3
[12] = organism: Homo sapiens; test: Evaluated for ability to inhibit platelet aggregation of human platelet-rich plasma (PRP) induced by 11.9-epoxymethano-PGH2.; assay type: functional; details: read-out: I50; outline: as §4
[13] = organism: Cavia porcellus; test: Evaluated for its potency in Guinea pig trachea (GPT) spirals in the presence of increasing concentrations; assay type: functional; outline: as §1
[14] = organism: Rattus norvegicus; test: Evaluated for its potency Rat aorta (RA) strips in the presence of increasing concentrations; assay type: functional; outline: as §2

## O=C(O)CCC/C=C/CC1C2CCC(O2)C1CNNC(=O)Cc1ccccc1 (stereo not drawn)
[1]; Homo sapiens, Plasma
  IC50: 200 nM

## CCCCCCCCC(=O)NCC1C2CCC(O2)C1C/C=C/CCCC(=O)O (stereo not drawn)
[1]; Homo sapiens, Plasma
  IC50: 15000 nM

## O=C(O)CCC/C=C/CC1C2CCC(O2)C1CNCC(=O)Nc1ccccc1 (stereo not drawn)
[1]; Homo sapiens, Plasma
  IC50: 5300 nM

## O=C(O)CCC/C=C/CC1C2CCC(O2)C1CNC(=O)CNC(=O)CCCC1CCCCC1 (stereo not drawn)
[2]
  Kb: 0.07 nM
[3]
  Kb: 0.9 nM
[4]
  Inhibition: 97%
[1]; Homo sapiens, Plasma
  IC50: 45 nM
[5]
  Kd: 1.1 nM
[6]
  Inhibition: 59%
[7]
  IC50: 120 nM
[8]
  Inhibition: 99%
[9]
  Inhibition: 289%
[10]
  Inhibition: 84%
[11]
  Inhibition: 289%

## COc1ccc(NCC(=O)NCC2C3CCC(O3)C2C/C=C/CCCC(=O)O)cc1 (stereo not drawn)
[1]; Homo sapiens, Plasma
  IC50: 13500 nM

## COc1ccc(SCC(=O)NCC2C3CCC(O3)C2C/C=C/CCCC(=O)O)cc1 (stereo not drawn)
[1]; Homo sapiens, Plasma
  IC50: 1400 nM

## CCCCC(=O)NCCC(=O)NCC1C2CCC(O2)C1C/C=C/CCCC(=O)O (stereo not drawn)
[1]; Homo sapiens, Plasma
  IC50: 14000 nM

## CCCCCNC(=O)CCNC(=O)C1C2CCC(O2)C1C/C=C/CCCC(=O)O (stereo not drawn)
[1]; Homo sapiens, Plasma
  IC50: 14000 nM

## CCCCCCC(=O)OCC(=O)NCC1C2CCC(O2)C1C/C=C/CCCC(=O)O (stereo not drawn)
[1]; Homo sapiens, Plasma
  IC50: 660 nM

## O=C(O)CCC/C=C/CC1C2CCC(O2)C1CNC(=O)C(=O)Nc1ccccc1 (stereo not drawn)
[1]; Homo sapiens, Plasma
  IC50: 5500 nM

## CCCCCC/C(S)=N/C/C(S)=N/CC1C2CC[C@@H](O2)C1C/C=C/CCCC(=O)O (stereo partly drawn)
[12]; Homo sapiens, Plasma
  IC50: 9600 nM
[1]; Homo sapiens, Plasma
  IC50: 970 nM
[5]
  Kd: 26.4 nM

## CCCCCNCCC1C2CCC(O2)C1C/C=C/CCCC(=O)O (stereo not drawn)
[1]; Homo sapiens, Plasma
  IC50: 340000 nM

## O=C(O)CCC/C=C/CC1C2CCC(O2)C1CNC(=O)CNC(=O)CCCCC1CCCCC1 (stereo not drawn)
[2]
  Kb: 0.07 nM
[3]
  Kb: 2.5 nM
[1]; Homo sapiens, Plasma
  IC50: 160 nM
[5]
  Kd: 2.6 nM
[7]
  IC50: 1950 nM

## O=C(O)CCC/C=C/CC1C2CCC(O2)C1CNCCNc1ccccc1 (stereo not drawn)
[1]; Homo sapiens, Plasma
  IC50: 65000 nM

## O=C(O)CCC/C=C/CC1C2CCC(O2)C1CNC(=O)CNC(=O)CSc1ccccc1 (stereo not drawn)
[2]
  Kb: 2.4 nM
[3]
  Kb: 1.8 nM
[4]
  Inhibition: 92%
[1]; Homo sapiens, Plasma
  IC50: 21 nM
[5]
  Kd: 41.4 nM
[6]
  Inhibition: 42%
[7]
  IC50: 110 nM
[8]
  Inhibition: 98%
[9]
  Inhibition: 287%
[10]
  Inhibition: 53%
[11]
  Inhibition: 235%

## CCCCCC/C(S)=N/CC(=O)NCC1C2CCC(O2)C1C/C=C/CCCC(=O)O (stereo not drawn)
[12]; Homo sapiens, Plasma
  IC50: 230 nM
[13]; Cavia porcellus, Trachea
  Kb: 4.4 nM
[4]
  Inhibition: 94%
[1]; Homo sapiens, Plasma
  IC50: 40 nM
[5]
  Kd: 12.4 nM
[6]
  Inhibition: 56%
[14]; Rattus norvegicus, Aorta
  Kb: 1.1 nM
[8]
  Inhibition: 97%
[9]
  Inhibition: 178%
[10]
  Inhibition: 51%
[11]
  Inhibition: 158%

## O=C(O)CCC/C=C/CC1C2CCC(O2)C1CNC(=O)CNC(=O)c1ccccc1 (stereo not drawn)
[1]; Homo sapiens, Plasma
  IC50: 2600 nM

## O=C(O)CCC/C=C/CC1C2CCC(O2)C1CCNC(=O)Nc1ccccc1 (stereo not drawn)
[1]; Homo sapiens, Plasma
  IC50: 184000 nM

## CCCCCCNC(=O)CC(=O)NC1C2CCC(O2)C1C/C=C/CCCC(=O)O (stereo not drawn)
[1]; Homo sapiens, Plasma
  IC50: 125000 nM

## CCCCCNC(=O)CC(=O)NCC1C2CCC(O2)C1C/C=C/CCCC(=O)O (stereo not drawn)
[1]; Homo sapiens, Plasma
  IC50: 500 nM

## CCCCCCCNC1C2CCC(O2)C1C/C=C/CCCC(=O)O (stereo not drawn)
[1]; Homo sapiens, Plasma
  IC50: 120000 nM

## CCCCCCCNC(=O)CNC(=O)C1C2CCC(O2)C1C/C=C/CCCC(=O)O (stereo not drawn)
[1]; Homo sapiens, Plasma
  IC50: 30000 nM

## O=C(O)CCC/C=C/CC1C2CCC(O2)C1NC(=O)CCCc1ccccc1 (stereo not drawn)
[1]; Homo sapiens, Plasma
  IC50: 11000 nM

## O=C(O)CCC/C=C/CC1C2CCC(O2)C1CNC(=O)CCc1ccccc1 (stereo not drawn)
[1]; Homo sapiens, Plasma
  IC50: 3300 nM

## O=C(O)CCC/C=C/CC1C2CCC(O2)C1CNC(=O)NCc1ccccc1 (stereo not drawn)
[1]; Homo sapiens, Plasma
  IC50: 26000 nM

## CCCCCC(=O)NC(C)(C)C(=O)NCC1C2CCC(O2)C1C/C=C/CCCC(=O)O (stereo not drawn)
[1]; Homo sapiens, Plasma
  IC50: 520000 nM

## CCCCCCCCC(=O)NCC(=O)NCC1C2CCC(O2)C1C/C=C/CCCC(=O)O (stereo not drawn)
[12]; Homo sapiens, Plasma
  IC50: 1100 nM
[13]; Cavia porcellus, Trachea
  Kb: 1.4 nM
[4]
  Inhibition: 98%
[1]; Homo sapiens, Plasma
  IC50: 220 nM
[5]
  Kd: 8.3 nM
[6]
  Inhibition: 39%
[14]; Rattus norvegicus, Aorta
  Kb: 7.1 nM
[8]
  Inhibition: 99%
[9]
  Inhibition: 252%
[10]
  Inhibition: 31%
[11]
  Inhibition: 138%

## CCCCCNC(=O)CCC(=O)NC1C2CCC(O2)C1C/C=C/CCCC(=O)O (stereo not drawn)
[1]; Homo sapiens, Plasma
  IC50: 160000 nM

## CCCCOC(=O)NCC(=O)NCC1C2CCC(O2)C1C/C=C/CCCC(=O)O (stereo not drawn)
[1]; Homo sapiens, Plasma
  IC50: 1100 nM

## CC(C)(C)c1ccc(SCC(=O)NCC(=O)NCC2C3CCC(O3)C2C/C=C/CCCC(=O)O)cc1 (stereo not drawn)
[2]
  Kb: 0.1 nM
[3]
  Kb: 1.8 nM
[4]
  Inhibition: 95%
[1]; Homo sapiens, Plasma
  IC50: 15 nM
[5]
  Kd: 4.2 nM
[6]
  Inhibition: 26%
[7]
  IC50: 150 nM
[8]
  Inhibition: 98%
[9]
  Inhibition: 191%
[10]
  Inhibition: 43%
[11]
  Inhibition: 184%

## CCCCCCNCC1C2CCC(O2)C1C/C=C/CCCC(=O)O (stereo not drawn)
[1]; Homo sapiens, Plasma
  IC50: 12000 nM

## CCCCCC(=O)N(C)CC(=O)NCC1C2CCC(O2)C1C/C=C/CCCC(=O)O (stereo not drawn)
[1]; Homo sapiens, Plasma
  IC50: 3000 nM

## CCCCNC(=O)NCC(=O)NCC1C2CCC(O2)C1C/C=C/CCCC(=O)O (stereo not drawn)
[1]; Homo sapiens, Plasma
  IC50: 1000 nM

## O=C(O)CCC/C=C/CC1C2CCC(O2)C1CNNC(=O)Nc1ccccc1 (racemic)
[4]
  Inhibition: 96%
[1]
  IC50: 90 nM
[6]
  Inhibition: 56%
[8]
  Inhibition: 97%
[9]
  Inhibition: 151%
[10]
  Inhibition: 42%
[11]
  Inhibition: 59%

## O=C(O)CCC/C=C/CC1C2CCC(O2)C1CNNC(=O)Nc1ccccc1 (single isomer, unassigned; (+))
[1]
  IC50: 20 nM

## CCCCCCC(=O)NCC(=O)NCC1C2CCC(O2)C1C/C=C/CCCC(=O)O (single isomer, unassigned; (+))
[13]; Cavia porcellus, Trachea
  Kb: 174 nM
[1]; Homo sapiens, Plasma
  IC50: 6600 nM
[14]; Rattus norvegicus, Aorta
  Kb: 326 nM

## CCCCCC(=O)NC(C)C(=O)NCC1C2CCC(O2)C1C/C=C/CCCC(=O)O (stereo in doubt; 48)
[1]
  IC50: 53000 nM

## CCCCCC(=O)NC(C)C(=O)NCC1C2CCC(O2)C1C/C=C/CCCC(=O)O (stereo in doubt; 49)
[1]
  IC50: 900 nM

## CCCCCCCC(=O)NCC(=O)NCC1C2CCC(O2)C1C/C=C/CCCC(=O)O (stereo in doubt; 51)
[12]
  IC50: 430 nM
[13]
  Kb: 2 nM
[4]
  Inhibition: 98%
[1]
  IC50: 220 nM
[5]
  Kd: 17.5 nM
[6]
  Inhibition: 74%
[14]
  Kb: 3.4 nM
[8]
  Inhibition: 97%
[10]
  Inhibition: 79%
[11]
  Inhibition: 130%

## O=C(O)Cc1ccc(CCNS(=O)(=O)c2ccc(Cl)cc2)cc1 [DALTROBAN]
[1]; Homo sapiens, Plasma
  IC50: 630 nM
